# In ChEMBL document CHEMBL1138232, “Optimization of naphthalimide-imidazoacridone with potent antitumor activity leading to clinical candidate (HKH40A, RTA 502)” (J Med Chem, 2007):
# “And” between values parts separate entries of the source, which are not always exact repeats. Identical values can stand only once.
# Experiments:
# HCT-116 [1] = test: Cell cycle arrest in HCT116 cells assessed as accumulation at G2/M phase at 50 nM after 72 hrs; format: functional, Homo sapiens
# In short: (§1)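 HCT116 cells exposed to 50 nM drug for 72 h, then cell-cycle distribution analysed. Sub-G1, G1, S and G2/M fractions reported as percent of cells, with untreated control cells for comparison.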
# SF-539 = test: Antitumor activity against human SF539 cells after 48 hrs; format: functional; settings: SF-539, 48 h
# In short: (§2)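 Tested in the NCI 60 human tumour cell line screen, with continuous drug exposure for 48 h. Values include LC50 derived from the screen.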
# HCT-116 [2] = test: Antitumor activity against human HCT116 cells after 48 hrs; format: functional; settings: HCT-116, 48 h; in short: as §2
# BT-549 = test: Antitumor activity against human BT549 cells after 48 hrs; format: functional; settings: BT-549, 48 h; in short: as §2
# SK-OV-3 = test: Antitumor activity against human SK-OV-3 cells after 48 hrs; format: functional; settings: SK-OV-3, 48 h; in short: as §2
# COLO 205 [3] = test: Antitumor activity against human Colo205 cells expressing mutated p53; format: functional, cell-based
# In short: (§3)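 Compounds tested as tri(methanesulfonate) salts, soluble in water and dilute buffers. Human tumour cells carrying wild-type or mutated p53 were exposed for 5 days, and viability was read by MTT assay. GI50, TGI and LC50 were calculated from the MTT data. Values are means ± SD of at least three independent experiments, with coefficients of variation of 10–20%.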
# HCT-116 [4] = test: Growth inhibition of human HCT116 cells after 5 days by MTT assay; format: functional; settings: HCT-116, 120 h
# In short: (§4)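 MTT assay after 5 day continuous exposure. GI50, TGI and LC50 calculated from the MTT data. Means ± SD of at least three independent experiments; coefficients of variation 10-20%. Compounds used as tri(methanesulfonate) salts.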
# SF-268 = test: Antitumor activity against human SF268 cells after 48 hrs; format: functional; settings: SF-268, 48 h; in short: as §2
# IGROV-1 = test: Antitumor activity against human IGROV1 cells after 48 hrs; format: functional; settings: IGROV-1, 48 h; in short: as §2
# K562 = test: Antitumor activity against human K562 cells after 48 hrs; format: functional; in short: as §2
# HCT-116 [5] = test: Cell cycle arrest in HCT116 cells assessed as accumulation at Sub G1 phase at 50 nM after 72 hrs; format: functional, Homo sapiens; in short: as §1
# [6] = Antitumor activity against human NCI-H322 cells after 48 hrs; format: functional; settings: NCI-H322, 48 h; in short: as §2
# CAKI-1 = test: Antitumor activity against human CAKI-1 cells after 48 hrs; format: functional; settings: CAKI-1, 48 h; in short: as §2
# OVCAR-5 = test: Antitumor activity against human OVCAR5 cells after 48 hrs; format: functional; settings: OVCAR-5, 48 h; in short: as §2
# Hs-578T = test: Antitumor activity against human HS578T cells after 48 hrs; format: functional; in short: as §2
# [7] = Drug level in F344 rat plasma at 20 mg/kg, iv after 4 hrs; format: ADME, organism-based; set-up: dose 20 mg/kg, route intravenous
# In short: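 Single i.v. dose of 20 mg/kg to ncr nu/nu mice and an F344 rat. Plasma concentrations followed over time and fitted by nonlinear regression to give distribution and elimination phases, AUC and apparent volumes of distribution. Detection limit 50 nM.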
# NCI-H460 = test: Antitumor activity against human NCI-H460 cells after 48 hrs; format: functional; settings: NCI-H460, 48 h; in short: as §2
# NCI = test: Antitumor activity against human NCI/ADR-RES cells after 48 hrs; format: functional; in short: as §2
# [8] = Growth inhibition of human Hep3B cells after 5 days by MTT assay; format: functional, Hep 3B2; settings: 120 h; in short: as §4
# SNB-19 = test: Antitumor activity against human SNB19 cells after 48 hrs; format: functional; settings: SNB-19, 48 h; in short: as §2
# MIA PaCa-2 = test: Inhibition of tumor growth in PaCa2 cells xenografted nu/nu mouse at 15 mg/kg; format: functional, Homo sapiens
# In short: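 PaCa-2 tumour fragments implanted on the flank of nu/nu mice, 10 per group. Intraperitoneal treatment, Q3Dx4, started 12 days post-inoculation at 80 mm3 tumour volume. Tumour growth inhibition measured.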
# RPMI-8226 = test: Antitumor activity against human RPMI-8226 cells after 48 hrs; format: functional; settings: RPMI-8226, 48 h; in short: as §2
# SR = test: Antitumor activity against human SR cells after 48 hrs; format: functional
# In short: (§5)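 NCI 60 human tumour cell line screen; 48 h continuous drug exposure. Compounds tested as tri(methanesulfonate) salts, soluble in water and dilute buffers. Dilute solutions are light-sensitive and adsorb to glass or quartz.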
# UO-31 = test: Antitumor activity against human UO31 cells after 48 hrs; format: functional; settings: UO-31, 48 h; in short: as §5
# [9] = Antitumor activity against human […] cells after 48 hrs; format: functional; in short: as §2
# HCT-116 [10] = test: Cell cycle arrest in HCT116 cells assessed as accumulation at S phase at 50 nM after 72 hrs; format: functional, Homo sapiens; in short: as §1
# COLO 205 [11] = test: Antitumor activity against human COLO205 cells after 48 hrs; format: functional; settings: COLO 205, 48 h; in short: as §2
# EKVX = test: Antitumor activity against human EKVX cells after 48 hrs; format: functional; in short: as §2
# T47D = test: Antitumor activity against human T47D cells after 48 hrs; format: functional; in short: as §5
# NCI-H522 = test: Antitumor activity against human NCI-H522 cells after 48 hrs; format: functional; settings: NCI-H522, 48 h; in short: as §2
# SN12C = test: Antitumor activity against human SN12C cells after 48 hrs; format: functional; in short: as §2
# PC-3 = test: Antitumor activity against PC3 cells expressing mutated p53; format: functional, cell-based; settings: Homo sapiens; in short: as §3
# SW-620 = test: Antitumor activity against human SW620 cells after 48 hrs; format: functional; settings: SW-620, 48 h; in short: as §5
# [12] = read-out: Log LC50 (the source's name) (converted)
compound,measurement,setting,value
COc1ccc2c(c1)c(=O)c1c(NCCCN3CCN(CCCN4C(=O)c5cccc6cc([N+](=O)[O-])cc(c56)C4=O)CC3)ccc3ncn2c31.CS(=O)(=O)O,Activity,HCT-116 [1],27.1%
same,GI50,SF-539,2.75 nM
same,CC50,SF-539; [12],> 1000 nM
same,TGI,SF-539; read-out: Log TGI (converted),25.1 nM
same,GI50,HCT-116 [2],0.407 nM
same,CC50,HCT-116 [2]; [12],214 nM
same,TGI,HCT-116 [2]; read-out: Log TGI (converted),15.1 nM
same,GI50,BT-549,3.09 nM
same,CC50,BT-549; [12],> 1000 nM
same,TGI,BT-549; read-out: Log TGI (converted),53.7 nM
same,GI50,SK-OV-3,151 nM
same,CC50,SK-OV-3; [12],> 1000 nM
same,TGI,SK-OV-3; read-out: Log TGI (converted),> 1000 nM
same,IC50,COLO 205 [3],80 nM
same,GI50,HCT-116 [4],1 nM
same,LC50,HCT-116 [4],30 nM
same,GI50,SF-268,10.2 nM
same,CC50,SF-268; [12],> 1000 nM
same,TGI,SF-268; read-out: Log TGI (converted),> 1000 nM
same,GI50,IGROV-1,3.39 nM
same,CC50,IGROV-1; [12],> 1000 nM
same,TGI,IGROV-1; read-out: Log TGI (converted),51.3 nM
same,GI50,"K562; Homo sapiens, K562, 48 h",1.74 nM
same,TGI,K562; read-out: Log TGI (converted),186 nM and > 1000 nM
same,Activity,HCT-116 [5],48%
same,GI50,[6],5.89 nM
same,CC50,[6]; [12],> 1000 nM
same,TGI,[6]; read-out: Log TGI (converted),309 nM
same,GI50,CAKI-1,3.02 nM
same,CC50,CAKI-1; [12],> 1000 nM
same,TGI,CAKI-1; read-out: Log TGI (converted),40.7 nM
same,GI50,OVCAR-5,339 nM
same,CC50,OVCAR-5; [12],> 1000 nM
same,TGI,OVCAR-5; read-out: Log TGI (converted),> 1000 nM
same,GI50,Hs-578T,14.8 nM
same,CC50,Hs-578T; [12],> 1000 nM
same,TGI,Hs-578T; read-out: Log TGI (converted),> 1000 nM
same,concentration at 4 h,[7],90 nM
same,GI50,NCI-H460,2.57 nM
same,CC50,NCI-H460; [12],> 1000 nM
same,TGI,NCI-H460; read-out: Log TGI (converted),> 1000 nM
same,GI50,NCI,24 nM
same,CC50,NCI; [12],> 1000 nM
same,TGI,NCI; read-out: Log TGI (converted),> 1000 nM
same,GI50,[8],2.5 nM
same,CC50,[8]; read-out: LC50 (the source's name),50 nM
same,GI50,SNB-19,8.51 nM
same,CC50,SNB-19; [12],> 1000 nM
same,TGI,SNB-19; read-out: Log TGI (converted),> 1000 nM
same,inhibition in vivo at 15 mg/kg,MIA PaCa-2,53.5%
same,GI50,RPMI-8226,4.07 nM
same,CC50,RPMI-8226; [12],> 1000 nM
same,TGI,RPMI-8226; read-out: Log TGI (converted),> 1000 nM
same,GI50,SR,< 0.1 nM
same,CC50,SR; [12],17 nM
same,TGI,SR; read-out: Log TGI (converted),< 0.1 nM
same,GI50,UO-31,2.69 nM
same,CC50,UO-31; [12],> 1000 nM
same,TGI,UO-31; read-out: Log TGI (converted),17.8 nM
same,GI50,[9],4.79 nM
same,CC50,[9]; [12],> 1000 nM
same,TGI,[9]; read-out: Log TGI (converted),> 1000 nM
same,Activity,HCT-116 [10],2.3%
same,GI50,COLO 205 [11],6.31 nM
same,CC50,COLO 205 [11]; [12],> 1000 nM
same,TGI,COLO 205 [11]; read-out: Log TGI (converted),> 1000 nM
same,GI50,EKVX,3.31 nM
same,CC50,EKVX; [12],> 1000 nM
same,TGI,EKVX; read-out: Log TGI (converted),58.9 nM
same,GI50,T47D,8.71 nM
same,CC50,T47D; [12],> 1000 nM
same,TGI,T47D; read-out: Log TGI (converted),> 1000 nM
same,GI50,NCI-H522,4.17 nM
same,CC50,NCI-H522; [12],> 1000 nM
same,TGI,NCI-H522; read-out: Log TGI (converted),151 nM
same,GI50,SN12C,2.51 nM
same,CC50,SN12C; [12],> 1000 nM
same,TGI,SN12C; read-out: Log TGI (converted),> 1000 nM
same,IC50,PC-3,45 nM
same,GI50,SW-620,0.676 nM
same,CC50,SW-620; [12],> 1000 nM
same,TGI,SW-620; read-out: Log TGI (converted),> 1000 nM
